Type in all cases: functional, cell-based
One assay relates to MDA-MB-231. Put plainly: Inhibitory activity against MDA-MB-231 human breast cell line. The procedure, abridged:
(§1)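 Cells kept in DMEM with 5% FBS, 2 mM glutamine and penicillin/streptomycin at 37 °C, 5% CO2. Cells plated and attached for 24 h, then exposed to 0.5-100 µM compound (10 mM DMSO stocks) for 96 h in quadruplicate wells. MTT (1 mg/mL, serum-free medium) was added for 4 h, formazan dissolved in DMSO:ethanol 1:1, and A540 read. IC50 taken from log plots of percent of control; two runs.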

The next assay concerns MDA-MB-435. Description: Inhibitory activity against MDA-MB-435 human breast cell line. The essentials: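 Cells kept in IMEM with 5% FBS and 2 mM glutamine at 37 °C, 5% CO2. After 24 h attachment, cells were exposed in quadruplicate wells to 0.5-100 µM compound (10 mM DMSO stocks) for 96 h. Read-out was MTT (1 mg/mL, 4 h), with formazan dissolved in DMSO:ethanol and absorbance at 540 nm. IC50 came from log plots of percent of control vs concentration; assayed twice.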

The next assay relates to MCF-10A. Description: Inhibitory activity against MCF-10A human breast cell line.
The subject of the next assay is MCF-12A. Description: Inhibitory activity against MCF-12A human breast cell line.
For a further assay, the system named is MCF7. Put plainly: Inhibitory activity against Wt-MCF7 human breast cell line. The procedure, abridged: as §1

Molecules are shown by their SMILES.

As to `O=C(/C=C/c1ccc(I)cc1)c1ccc(O)cc1`, the IC50 in the assay on MDA-MB-231 turned out to be 8 µM; in the assay on MDA-MB-435, 4.5 µM; with MCF-10A, 15 µM; with MCF-12A, 30 µM; with MCF7, 7 µM.

Consider `O=C(O)COc1ccc(C(=O)/C=C/c2ccc(I)cc2)cc1`, for which the IC50 was determined as 44 µM in the assay with MDA-MB-231; 18 µM in the assay on MDA-MB-435; 44 µM with MCF-10A; 38 µM in the assay on MCF-12A; 9 µM in the assay on MCF7.

`O=C(/C=C/c1ccc(Cl)c(Cl)c1)c1ccc(B(O)O)cc1`: the IC50 came to 9.5 µM with MDA-MB-231; 3.5 µM in the assay on MDA-MB-435; 18 µM in the assay on MCF-10A; 11 µM in the assay on MCF-12A; 5 µM in the assay on MCF7.

In the case of `O=C(/C=C/c1ccc(B(O)O)cc1)c1ccc(Cl)c(Cl)c1`, the IC50 with MDA-MB-231 amounted to 8 µM; in the assay on MDA-MB-435 it was 4 µM; in the assay with MCF-10A, 18 µM; in the assay on MCF-12A, 15 µM; with MCF7, 5.5 µM.

Consider `O=C(/C=C/c1ccc(F)c(Br)c1)c1ccc(B(O)O)cc1`, for which the IC50 with MDA-MB-231 came to 9.5 µM; with MDA-MB-435 it was 8.8 µM; with MCF-10A it was 17 µM; in the assay with MCF-12A, 38 µM; in the assay with MCF7, 8.5 µM.

Take `O=C(/C=C/c1ccccc1)c1ccc[nH]1`: the IC50 in the assay with MDA-MB-231 amounted to 15 µM; in the assay with MDA-MB-435 it was 15 µM; in the assay on MCF-10A, 63 µM; in the assay with MCF-12A, 38 µM; with MCF7, 9 µM.

As to `O=C(/C=C/c1ccc(B(O)O)cc1)c1ccc[nH]1`, the IC50 in the assay with MDA-MB-231 was found to be 23 µM; with MDA-MB-435, 15 µM; with MCF-10A, 38 µM; with MCF-12A it was 60 µM; with MCF7, 19 µM.

With `O=C(/C=C/c1ccc(I)cc1)c1ccc(B(O)O)cc1`, the IC50 with MDA-MB-231 was 8.8 µM; in the assay with MDA-MB-435 it was 10 µM; in the assay with MCF-10A, 75 µM; in the assay on MCF-12A, 63 µM; in the assay with MCF7, 7 µM.

As to `O=C(O)COc1ccc(C(=O)/C=C/c2ccc(Cl)c(Cl)c2)cc1`, the IC50 in the assay with MDA-MB-231 turned out to be 9 µM; in the assay with MDA-MB-435, 9 µM; in the assay with MCF-10A it was 13 µM; in the assay on MCF-12A it was 15 µM; with MCF7, 13 µM.

For the molecule `O=C(/C=C/c1ccc(F)c(Cl)c1)c1ccc(B(O)O)cc1`, the IC50 with MDA-MB-231 came to 8.5 µM; with MDA-MB-435, 16 µM; in the assay on MCF-10A, 25 µM; with MCF-12A, 22 µM; in the assay on MCF7, 6 µM.

With `O=C(/C=C/c1ccc(I)cc1)c1ccc(OCB(O)O)cc1`, the IC50 in the assay on MDA-MB-231 stood at 11 µM; in the assay on MDA-MB-435 it was 18 µM; in the assay with MCF-10A it was 38 µM; in the assay on MCF-12A it was 100 µM; with MCF7, 9.5 µM.

With `O=C(/C=C/c1ccc(F)c(F)c1)c1ccc(B(O)O)cc1`, the 50% inhibitory concentration (IC50) in the assay with MDA-MB-231 is 8.8 µM; with MDA-MB-435 it was 8.8 µM; in the assay on MCF-10A, 18 µM; with MCF-12A it was 39 µM; in the assay on MCF7, 7.8 µM.

As for `O=C(O)COc1ccc(/C=C/C(=O)c2ccc(Cl)c(Cl)c2)cc1`, the IC50 in the assay on MDA-MB-231 was 18 µM; in the assay with MDA-MB-435, 13 µM; with MCF-10A, 12 µM; in the assay with MCF-12A, 28 µM; with MCF7 it was 15 µM.

The values above are taken from ChEMBL document CHEMBL1145820, “Design, synthesis, and evaluation of novel boronic-chalcone derivatives as antitumor agents” (J Med Chem, 2003).
